# Residues, ends and D or L forms follow the SMILES beside them.
# How the values were obtained:
# Rattus norvegicus [1] = assay: In vivo AII-like activity, expressed as percent activity relative to AII (angiotensin II), measured in rat blood pressure assay; assay type: functional
# Procedure, shortened: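 Rat blood pressure assay in vivo. Residual agonist activity is expressed as percent activity relative to AII.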
# Rattus norvegicus [2] = organism: Rattus norvegicus; assay: Dose required for the two fold increase in the dose of AII to produce the same elevation in blood pressure as in the control period.; assay type: functional
# Procedure, shortened: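 Rat blood pressure assay in vivo, using 250-g rats. ID50 is the antagonist dose, in ng/rat per min, that requires a twofold increase in the AII dose to give the same blood pressure rise as in the control period.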
# [3] = target: Angiotensin II receptor (Homo sapiens) (UniProt P30556+P50052); assay: In vitro angiotensin II-like activity, expressed as percent relative to angiotensin II, measured in the rabbit aorta strip assay; assay type: functional, tissue-based; conditions: Oryctolagus cuniculus
Biological activity [3] [%],Compound,Biological activity (Rattus norvegicus [1]) [%],ID50 (Rattus norvegicus [2]) [ng min-1 rat-1]
–,CC[C@H](C)[C@H](NC(=O)[C@H](Cc1ccc(O)cc1)NC(=O)[C@@H](NC(=O)[C@H](CCCNC(=N)N)NC(=O)[C@@H](N)CC(=O)O)C(C)C)C(=O)N[C@@H](Cc1c[nH]cn1)C(=O)N1CCC[C@H]1C(=O)N[C@@H](C(=O)O)[C@@H](C)CC,0.72,–
–,CC[C@H](C)[C@H](NC(=O)[C@H](Cc1ccc(O)cc1)NC(=O)[C@@H](NC(=O)[C@H](CCCN=C(N)N)NC(=O)[C@@H](N)CC(=O)O)C(C)C)C(=O)N[C@@H](Cc1c[nH]cn1)C(=O)N1CCC[C@H]1C(=O)N[C@@](C)(Cc1ccccc1)C(=O)O,80,–
–,CC[C@H](C)[C@H](NC(=O)[C@H](Cc1ccc(O)cc1)NC(=O)[C@@H](NC(=O)[C@H](CCCN=C(N)N)NC(=O)[C@@H](N)CC(=O)O)C(C)C)C(=O)N[C@@H](Cc1c[nH]cn1)C(=O)N1CCC[C@H]1C(=O)N[C@@H](Cc1ccc(Br)cc1)C(=O)O,50,–
-0,CC[C@H](C)[C@H](NC(=O)[C@H](Cc1ccc(O)cc1)NC(=O)[C@@H](NC(=O)[C@H](CCCN=C(N)N)NC(=O)CNC)C(C)C)C(=O)N[C@@H](Cc1c[nH]cn1)C(=O)N1CCC[C@H]1C(=O)N[C@H](Cc1ccc(O)cc1)C(=O)O,–,20
–,COC(=O)[C@H](Cc1ccccc1)NC(=O)[C@@H]1CCCN1C(=O)[C@H](Cc1c[nH]cn1)NC(=O)[C@@H](NC(=O)[C@H](Cc1ccc(O)cc1)NC(=O)[C@@H](NC(=O)[C@H](CCCN=C(N)N)NC(=O)[C@@H](N)CC(N)=O)C(C)C)C(C)C (H-NRVYVHPF-OMe),10,–
–,CC[C@H](C)[C@H](NC(=O)[C@H](Cc1ccc(O)cc1)NC(=O)[C@@H](NC(=O)[C@H](CCCNC(=N)N)NC(=O)CNC)C(C)C)C(=O)N[C@@H](Cc1c[nH]cn1)C(=O)N1CCC[C@H]1C(=O)N[C@](C)(Cc1ccccc1)C(=O)O,–,10
–,CC[C@H](C)[C@H](NC(=O)[C@H](Cc1ccc(O)cc1)NC(=O)[C@@H](NC(=O)[C@H](CCCNC(=N)N)NC(=O)CNC)C(C)C)C(=O)N[C@@H](Cc1c[nH]cn1)C(=O)N1CCC[C@H]1C(=O)N[C@H](Cc1ccc2ccccc2c1)C(=O)O,–,25
–,CC[C@H](C)[C@H](NC(=O)[C@H](Cc1ccc(O)cc1)NC(=O)[C@@H](NC(=O)[C@H](CCCNC(=N)N)NC(=O)CNC)C(C)C)C(=O)N[C@@H](Cc1c[nH]cn1)C(=O)N1CCC[C@H]1C(=O)N[C@H](Cc1ccc(Cl)cc1)C(=O)O,–,25
–,CC[C@H](C)[C@H](NC(=O)[C@H](Cc1ccc(O)cc1)NC(=O)[C@@H](NC(=O)[C@H](CCCN=C(N)N)NC(=O)[C@@H](N)CC(=O)O)C(C)C)C(=O)N[C@@H](Cc1c[nH]cn1)C(=O)N1CCC[C@H]1C(=O)N[C@H](C(=O)O)C(C)C (H-DRVYIHPV-OH),0.5,–
-0,CC[C@H](C)[C@H](NC(=O)[C@H](Cc1ccccc1)NC(=O)[C@@H](NC(=O)[C@H](CCCN=C(N)N)NC(=O)CNC)C(C)C)C(=O)N[C@@H](Cc1c[nH]cn1)C(=O)N1CCC[C@H]1C(=O)N[C@@H](Cc1ccc(O)cc1)C(=O)O,–,50
–,CC[C@H](C)[C@H](NC(=O)[C@H](Cc1ccc(O)cc1)NC(=O)[C@@H](NC(=O)[C@@H](CCCNC(=N)N)NC(=O)CNC)C(C)C)C(=O)N[C@@H](Cc1c[nH]cn1)C(=O)N1CCC[C@@H]1C(=O)NC(Cc1c[nH]c2ccccc12)C(=O)O (stereo in doubt),–,10
–,CC[C@H](C)[C@H](NC(=O)[C@H](Cc1ccc(O)cc1)NC(=O)[C@@H](NC(=O)[C@H](CCCN=C(N)N)NC(=O)[C@@H](N)CC(=O)O)C(C)C)C(=O)N[C@@H](Cc1c[nH]cn1)C(=O)N1CCC[C@H]1C(=O)N[C@@H](Cc1c[nH]c2ccccc12)C(=O)O (H-DRVYIHPW-OH),22.2,–
–,CC(C)[C@H](NC(=O)[C@H](CCCN=C(N)N)NC(=O)[C@@H](N)CC(N)=O)C(=O)N[C@H](Cc1ccc(O)cc1)C(=O)N[C@H](C(=O)N[C@@H](Cc1c[nH]cn1)C(=O)N1CCC[C@H]1C(=O)N[C@@H](Cc1ccccc1)C(=O)O)C(C)C,0.03,–
–,CC[C@H](C)[C@H](NC(=O)[C@H](Cc1ccc(O)cc1)NC(=O)[C@@H](NC(=O)[C@H](CCCN=C(N)N)NC(=O)[C@@H](N)CC(=O)O)C(C)C)C(=O)N[C@@H](Cc1c[nH]cn1)C(=O)N1CCC[C@H]1C(=O)N[C@@H](Cc1ccc(N)cc1)C(=O)O,53,–
-0,CC[C@H](C)[C@H](NC(=O)[C@H](Cc1ccccc1)NC(=O)[C@@H](NC(=O)[C@H](CCCN=C(N)N)NC(=O)CNC)C(C)C)C(=O)N[C@@H](Cc1c[nH]cn1)C(=O)N1CCC[C@H]1C(=O)N[C@H](Cc1ccc(O)cc1)C(=O)O,–,25
100,CC[C@H](C)[C@H](NC(=O)[C@H](Cc1ccc(O)cc1)NC(=O)[C@@H](NC(=O)[C@H](CCCN=C(N)N)NC(=O)[C@@H](N)CC(=O)O)C(C)C)C(=O)N[C@@H](Cc1c[nH]cn1)C(=O)N1CCC[C@H]1C(=O)N[C@@H](Cc1ccc(O)cc1)C(=O)O (H-DRVYIHPY-OH),83,–
–,CC(C)[C@H](NC(=O)[C@H](CCCN=C(N)N)NC(=O)[C@@H](N)CC(N)=O)C(=O)N[C@@H](Cc1ccc(O)cc1)C(=O)N[C@H](C(=O)N[C@@H](Cc1c[nH]cn1)C(=O)N1CCC[C@H]1C(=O)N[C@@H](Cc1ccccc1)C(N)=O)C(C)C (H-NRVYVHPF-NH2),3,–
–,CC[C@H](C)[C@H](NC(=O)[C@H](Cc1ccc(O)cc1)NC(=O)[C@@H](NC(=O)[C@H](CCCNC(=N)N)NC(=O)C[C@@H](N)C(=O)O)C(C)C)C(=O)N[C@@H](Cc1c[nH]cn1)C(=O)N1CCC[C@H]1C(=O)N[C@@H](CC(C)C)C(=O)O,–,15
–,CC[C@H](C)[C@H](NC(=O)[C@H](Cc1ccc(O)cc1)NC(=O)[C@@H](NC(=O)[C@H](CCCNC(=N)N)NC(=O)CNC)C(C)C)C(=O)N[C@@H](Cc1c[nH]cn1)C(=O)N1CCC[C@H]1C(=O)N[C@H](Cc1ccccc1)C(N)=O,–,12.5
–,CC[C@H](C)[C@H](NC(=O)C(C)NC(=O)[C@H](Cc1c[nH]cn1)NC(=O)[C@H](NC(=O)[C@@H](Cc1ccc(O)cc1)NC(=O)[C@@H](NC(=O)[C@H](CCCNC(=N)N)NC(=O)[C@@H](N)CC(=O)O)C(C)C)C(C)C)C(=O)O (stereo in doubt),–,0
–,CC[C@H](C)[C@H](NC(=O)[C@H](Cc1ccc(O)cc1)NC(=O)[C@@H](NC(=O)[C@@H](CCCN=C(N)N)NC(=O)[C@@H](N)CC(=O)O)C(C)C)C(=O)NC(Cc1c[nH]cn1)C(=O)N1CCC[C@@H]1C(=O)N[C@@H](C(=O)O)[C@@H](C)CC (stereo in doubt),0.014,–
–,CC(C)[C@H](NC(=O)[C@H](CCCNC(=N)N)NC(=O)[C@@H](N)CC(N)=O)C(=O)N[C@@H](Cc1ccc(O)cc1)C(=O)N1CCC[C@@H]1C(=O)N[C@@H](Cc1c[nH]cn1)C(=O)N1CCC[C@H]1C(=O)N[C@@H](Cc1ccccc1)C(=O)O,0.05,–
-0,CC[C@H](C)[C@H](NC(=O)[C@H](Cc1ccc(O)cc1)NC(=O)[C@@H](NC(=O)[C@@H](CCCNC(=N)N)NC(=O)CNC)C(C)C)C(=O)NC(Cc1c[nH]cn1)C(=O)N1CCC[C@@H]1C(=O)N[C@@H](C(=O)O)C(C)C (stereo in doubt),–,–
–,CC(C)[C@H](NC(=O)[C@H](CCCN=C(N)N)NC(=O)[C@@H](N)CC(N)=O)C(=O)N[C@@H](Cc1ccc(O)cc1)C(=O)N1CCC[C@H]1C(=O)N[C@@H](Cc1c[nH]cn1)C(=O)N1CCC[C@H]1C(=O)N[C@@H](Cc1ccccc1)C(=O)O,10,–
